Laboratory results reported in BindingDB's records for doi:10.1128/AAC.00971-08 (Cnrs-Cpbs/Umr 5236, 2009).
pKd: −log10 of the molar value.

Molecular target: Albumin (Homo sapiens, UniProt P02768)
Test: Binding affinity to first site on human serum albumin by SPR
Procedure, shortened: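 SPR on a BIACORE 3000 at 25°C. HSA was amine-coupled to a CM5 chip at 40 µg/ml in 10 mM acetate, pH 5.2. Drug was injected from 400 µM to 0.1 µM in twofold dilutions in PBS with 5% DMSO at 50 µl/min, with 30 s association and 30 s dissociation. Responses were reference-subtracted, read 10 s into the injection and DMSO-corrected. Dose-response curves gave KD or fraction of sites occupied.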

Sequence of Albumin (P02768 whole entry): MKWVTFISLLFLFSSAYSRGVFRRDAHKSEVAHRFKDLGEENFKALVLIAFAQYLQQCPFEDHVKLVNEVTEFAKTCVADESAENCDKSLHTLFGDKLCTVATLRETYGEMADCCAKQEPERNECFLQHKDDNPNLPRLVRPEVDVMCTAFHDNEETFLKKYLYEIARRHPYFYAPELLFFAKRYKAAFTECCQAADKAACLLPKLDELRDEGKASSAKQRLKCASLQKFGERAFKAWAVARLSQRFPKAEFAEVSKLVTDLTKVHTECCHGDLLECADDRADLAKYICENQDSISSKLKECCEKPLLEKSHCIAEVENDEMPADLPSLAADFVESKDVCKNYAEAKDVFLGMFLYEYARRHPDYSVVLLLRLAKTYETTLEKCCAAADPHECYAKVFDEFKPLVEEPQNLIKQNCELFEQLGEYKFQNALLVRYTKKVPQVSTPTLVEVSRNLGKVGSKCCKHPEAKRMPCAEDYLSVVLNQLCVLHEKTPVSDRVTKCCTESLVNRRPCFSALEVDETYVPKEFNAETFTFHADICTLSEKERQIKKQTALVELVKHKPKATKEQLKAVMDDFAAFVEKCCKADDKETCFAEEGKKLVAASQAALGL

Row | Structure (SMILES) | pKd
1 | COc1ccc(OC)c(/C=C2\SC(=S)N(C(C(=O)O)c3ccccc3)C2=O)c1 (configuration not stated) [2-[(5Z)-5-[(2,5-dimethoxyphenyl)methylidene]-4-oxo-2-sulfanylidene-3-thiazolidinyl]-2-phenylacetic acid] | 4.92
2 | CN(C)c1ccc(O)c2c1C[C@H]1C[C@H]3[C@H](N(C)C)C(=O)C(C(N)=O)C(=O)[C@@]3(O)C(=O)C1C2=O (some centres not stated) [Klinomycin] | 4.92
